Assays:
[1] = biological target: cGMP-specific 3',5'-cyclic phosphodiesterase (Homo sapiens, UniProt O76074); test: Inhibition of N-terminal GST-tagged full length recombinant human PDE5A1 catalytic domain expressed in Baculovirus infected Sf9 insect cells using FAM-cGMP as substrate after 1 hr by fluorescence polarization assay
Homo sapiens [2] = organism: Homo sapiens; test: Selectivity ratio of IC50 for N-terminal GST-tagged full length recombinant human PDE1A to IC50 for N-terminal GST-tagged full length recombinant human PDE5A1 catalytic domain
Homo sapiens [3] = organism: Homo sapiens; test: Selectivity ratio of IC50 for N-terminal FLAG-tagged human PDE2A1 (2 to 941 residues) to IC50 for N-terminal GST-tagged full length recombinant human PDE5A1 catalytic domain
Homo sapiens [4] = organism: Homo sapiens; test: Selectivity ratio of IC50 for N-terminal GST-tagged recombinant human PDE3B (592 end residues) to IC50 for N-terminal GST-tagged full length recombinant human PDE5A1 catalytic domain
Homo sapiens [5] = organism: Homo sapiens; test: Selectivity ratio of IC50 for N-terminal GST-tagged full length recombinant human PDE4A1A to IC50 for N-terminal GST-tagged full length recombinant human PDE5A1 catalytic domain
Homo sapiens [6] = organism: Homo sapiens; test: Selectivity ratio of IC50 for N-terminal GST-tagged full length recombinant human PDE6C to IC50 for N-terminal GST-tagged full length recombinant human PDE5A1 catalytic domain
Homo sapiens [7] = organism: Homo sapiens; test: Selectivity ratio of IC50 for N-terminal GST-tagged full length recombinant human PDE11A to IC50 for N-terminal GST-tagged full length recombinant human PDE5A1 catalytic domain
[8] = Half life in Wistar rat at 2 mg/kg, iv; assay type: ADME, organism-based; conditions: in vivo
[9] = Half life in Wistar rat at 15 mg/kg, po; assay type: ADME, organism-based; conditions: in vivo
[10] = Cmax in Wistar rat at 2 mg/kg, iv; assay type: ADME, organism-based; parameters: dose 2 mg/kg, route intravenous; conditions: in vivo
[11] = Cmax in Wistar rat at 15 mg/kg, po; assay type: ADME, organism-based; parameters: dose 15 mg/kg, route oral; conditions: in vivo
[12] = Tmax in Wistar rat at 2 mg/kg, iv; assay type: ADME, organism-based; conditions: in vivo
[13] = Tmax in Wistar rat at 15 mg/kg, po; assay type: ADME, organism-based; conditions: in vivo
[14] = AUC (0 to 24 hrs) in Wistar rat at 2 mg/kg, iv; assay type: ADME, organism-based; parameters: time < 24 hr, dose 2 mg/kg, route intravenous; conditions: in vivo
[15] = AUC (0 to 24 hrs) in Wistar rat at 15 mg/kg, po; assay type: ADME, organism-based; parameters: time < 24 hr, dose 15 mg/kg, route oral; conditions: in vivo
Method in brief: (§1)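 Male Wistar rats (228−249 g) fasted 12 h, dosed orally in 0.5% methylcellulose. Blood drawn at 0, 0.5, 1, 1.5, 2, 4, 6, 12 and 24 h; plasma separated by centrifugation at 4 °C, stored at −80 °C, drug measured by LC–MS/MS, and PK parameters computed from the concentration–time data.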

[16] = AUC (0 to infinity) in Wistar rat at 2 mg/kg, iv; assay type: ADME, organism-based; parameters: dose 2 mg/kg, route intravenous, time infinity; conditions: in vivo
Rattus norvegicus [17] = test: (§2) AUC (0 to infinity) in Wistar rat at 15 mg/kg, po; assay type: ADME, organism-based; parameters: dose 15 mg/kg, route oral, time infinity; conditions: in vivo; method in brief: as §1
[18] = MRT in Wistar rat at 2 mg/kg, iv; assay type: ADME, organism-based; conditions: in vivo
[19] = MRT in Wistar rat at 15 mg/kg, po; assay type: ADME, organism-based; conditions: in vivo
[20] = Clearance in Wistar rat at 2 mg/kg, iv; assay type: ADME, organism-based; conditions: in vivo
[21] = Volume of distribution at steady state in Wistar rat at 2 mg/kg, iv; assay type: ADME, organism-based; conditions: in vivo, read-out: Vdss
Rattus norvegicus [22] = test: Volume of distribution at steady state in Wistar rat at 15 mg/kg, po; assay type: ADME, organism-based; conditions: in vivo
[23] = Oral bioavailability in Wistar rat at 15 mg/kg; assay type: ADME, organism-based; conditions: in vivo
Thoracic aorta = test: Vasorelaxant activity in norepinephrine-pretreated New Zealand rabbit thoracic aorta assessed as increase in aortic relaxation at 1 uM measured after 15 mins relative to control; assay type: functional, Oryctolagus cuniculus; parameters: scale not given: the % may be the effect or the level left
Method in brief: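 Thoracic aortic rings from New Zealand white rabbits were held in Krebs buffer at 2 g resting tension (0%) and equilibrated 2 h. Rings were contracted to maximum with 1 µM norepinephrine (100%). Compounds were added cumulatively at 15 min intervals, with tension recorded 15 min after each dose. Relaxation % = (max − recorded)/(max − 2 g) × 100; n = 1–2 rings.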

Oryctolagus cuniculus = test: Vasorelaxant activity in iv dosed New Zealand rabbit assessed as induction of ICP change in response to electrically pelvic nerve stimulation administered as bolus dose; assay type: functional
[24] = biological target: Cone cGMP-specific 3',5'-cyclic phosphodiesterase subunit alpha' (Homo sapiens, UniProt P51160); test: Inhibition of N-terminal GST-tagged full length recombinant human PDE6C expressed in Baculovirus infected Sf9 insect cells using […] as substrate after 1 hr by fluorescence polarization assay
Chain of Cone cGMP-specific 3',5'-cyclic phosphodiesterase subunit alpha' (P51160 whole entry): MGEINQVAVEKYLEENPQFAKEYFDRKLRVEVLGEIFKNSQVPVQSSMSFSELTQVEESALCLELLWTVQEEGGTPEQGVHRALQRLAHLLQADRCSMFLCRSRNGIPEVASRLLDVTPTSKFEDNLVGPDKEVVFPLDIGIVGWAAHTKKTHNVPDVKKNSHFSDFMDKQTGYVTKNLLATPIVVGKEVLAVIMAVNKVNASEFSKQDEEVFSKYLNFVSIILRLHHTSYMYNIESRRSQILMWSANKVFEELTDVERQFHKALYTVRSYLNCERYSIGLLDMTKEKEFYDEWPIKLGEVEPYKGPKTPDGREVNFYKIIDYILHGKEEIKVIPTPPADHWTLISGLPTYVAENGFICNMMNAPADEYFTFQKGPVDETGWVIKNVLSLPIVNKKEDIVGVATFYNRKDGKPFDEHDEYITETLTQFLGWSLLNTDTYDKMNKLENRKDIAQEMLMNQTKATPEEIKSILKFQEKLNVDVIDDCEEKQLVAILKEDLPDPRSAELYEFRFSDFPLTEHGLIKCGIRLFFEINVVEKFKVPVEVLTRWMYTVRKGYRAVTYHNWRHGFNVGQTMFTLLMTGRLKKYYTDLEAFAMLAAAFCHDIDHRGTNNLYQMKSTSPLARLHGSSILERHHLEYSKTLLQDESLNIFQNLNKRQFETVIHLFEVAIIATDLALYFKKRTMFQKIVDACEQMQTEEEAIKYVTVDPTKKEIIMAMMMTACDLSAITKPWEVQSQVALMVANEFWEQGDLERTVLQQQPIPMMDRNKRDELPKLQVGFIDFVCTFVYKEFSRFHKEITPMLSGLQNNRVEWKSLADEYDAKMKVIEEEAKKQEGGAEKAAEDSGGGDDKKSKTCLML

[25] = biological target: Dual 3',5'-cyclic-AMP and -GMP phosphodiesterase 11A (Homo sapiens, UniProt Q9HCR9); test: Inhibition of N-terminal GST-tagged full length recombinant human PDE11A expressed in Baculovirus infected Sf9 insect cells using FAM-cAMP as substrate after 1 hr by fluorescence polarization assay
Chain of Dual 3',5'-cyclic-AMP and -GMP phosphodiesterase 11A (Q9HCR9 whole entry): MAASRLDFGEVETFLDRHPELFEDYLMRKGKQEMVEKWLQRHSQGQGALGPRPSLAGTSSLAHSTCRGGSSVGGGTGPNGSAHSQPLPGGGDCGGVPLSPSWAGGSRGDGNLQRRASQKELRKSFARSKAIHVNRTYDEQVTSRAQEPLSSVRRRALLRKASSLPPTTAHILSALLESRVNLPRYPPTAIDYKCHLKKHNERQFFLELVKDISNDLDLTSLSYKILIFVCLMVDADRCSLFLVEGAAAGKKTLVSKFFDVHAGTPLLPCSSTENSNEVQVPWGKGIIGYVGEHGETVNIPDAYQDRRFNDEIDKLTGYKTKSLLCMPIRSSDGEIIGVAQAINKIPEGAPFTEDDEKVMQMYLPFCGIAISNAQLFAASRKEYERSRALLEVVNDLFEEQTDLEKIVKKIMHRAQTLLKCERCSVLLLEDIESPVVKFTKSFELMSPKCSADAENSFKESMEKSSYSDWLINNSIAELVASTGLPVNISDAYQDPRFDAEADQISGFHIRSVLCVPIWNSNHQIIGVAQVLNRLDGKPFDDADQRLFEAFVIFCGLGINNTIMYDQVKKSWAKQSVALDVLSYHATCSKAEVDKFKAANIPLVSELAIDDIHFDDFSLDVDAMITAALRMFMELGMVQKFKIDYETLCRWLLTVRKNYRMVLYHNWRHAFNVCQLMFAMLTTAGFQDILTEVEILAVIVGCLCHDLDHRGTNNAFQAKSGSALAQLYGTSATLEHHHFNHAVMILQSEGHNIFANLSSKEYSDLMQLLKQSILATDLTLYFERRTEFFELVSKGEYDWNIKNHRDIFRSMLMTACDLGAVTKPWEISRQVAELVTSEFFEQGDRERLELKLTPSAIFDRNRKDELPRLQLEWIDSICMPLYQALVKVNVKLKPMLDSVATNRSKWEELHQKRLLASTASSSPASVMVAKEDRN

[26] = biological target: Dual specificity calcium/calmodulin-dependent 3',5'-cyclic nucleotide phosphodiesterase 1A (Homo sapiens) (UniProt P54750); test: Inhibition of N-terminal GST-tagged full length recombinant human PDE1A expressed in Baculovirus infected Sf9 insect cells at 8 uM using FAM-cAMP as substrate after 1 hr by fluorescence polarization assay relative to control
Chain of Dual specificity calcium/calmodulin-dependent 3',5'-cyclic nucleotide phosphodiesterase 1A (Homo sapiens) (P54750 whole entry, the tested form may be a part): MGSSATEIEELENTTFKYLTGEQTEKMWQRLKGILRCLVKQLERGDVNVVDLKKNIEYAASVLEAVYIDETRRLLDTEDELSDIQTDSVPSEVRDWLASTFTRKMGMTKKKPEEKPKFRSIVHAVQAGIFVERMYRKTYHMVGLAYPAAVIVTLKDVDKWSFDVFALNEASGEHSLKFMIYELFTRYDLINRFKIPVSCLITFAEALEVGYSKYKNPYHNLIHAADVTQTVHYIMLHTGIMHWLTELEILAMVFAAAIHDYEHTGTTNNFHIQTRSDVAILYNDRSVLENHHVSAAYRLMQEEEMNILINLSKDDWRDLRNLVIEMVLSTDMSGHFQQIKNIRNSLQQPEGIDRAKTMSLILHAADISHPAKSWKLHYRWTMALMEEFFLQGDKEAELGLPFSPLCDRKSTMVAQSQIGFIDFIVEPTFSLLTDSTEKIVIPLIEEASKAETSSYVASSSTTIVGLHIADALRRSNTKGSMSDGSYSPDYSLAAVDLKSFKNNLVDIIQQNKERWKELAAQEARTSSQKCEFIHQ

[27] = biological target: cGMP-dependent 3',5'-cyclic phosphodiesterase (Homo sapiens) (UniProt O00408); test: Inhibition of N-terminal FLAG-tagged human PDE2A1 (2 to 941 residues) expressed in Baculovirus infected Sf9 insect cells at 8 uM using FAM-cAMP as substrate after 1 hr by fluorescence polarization assay relative to control
Chain of cGMP-dependent 3',5'-cyclic phosphodiesterase (Homo sapiens) (O00408 whole entry, the tested form may be a part): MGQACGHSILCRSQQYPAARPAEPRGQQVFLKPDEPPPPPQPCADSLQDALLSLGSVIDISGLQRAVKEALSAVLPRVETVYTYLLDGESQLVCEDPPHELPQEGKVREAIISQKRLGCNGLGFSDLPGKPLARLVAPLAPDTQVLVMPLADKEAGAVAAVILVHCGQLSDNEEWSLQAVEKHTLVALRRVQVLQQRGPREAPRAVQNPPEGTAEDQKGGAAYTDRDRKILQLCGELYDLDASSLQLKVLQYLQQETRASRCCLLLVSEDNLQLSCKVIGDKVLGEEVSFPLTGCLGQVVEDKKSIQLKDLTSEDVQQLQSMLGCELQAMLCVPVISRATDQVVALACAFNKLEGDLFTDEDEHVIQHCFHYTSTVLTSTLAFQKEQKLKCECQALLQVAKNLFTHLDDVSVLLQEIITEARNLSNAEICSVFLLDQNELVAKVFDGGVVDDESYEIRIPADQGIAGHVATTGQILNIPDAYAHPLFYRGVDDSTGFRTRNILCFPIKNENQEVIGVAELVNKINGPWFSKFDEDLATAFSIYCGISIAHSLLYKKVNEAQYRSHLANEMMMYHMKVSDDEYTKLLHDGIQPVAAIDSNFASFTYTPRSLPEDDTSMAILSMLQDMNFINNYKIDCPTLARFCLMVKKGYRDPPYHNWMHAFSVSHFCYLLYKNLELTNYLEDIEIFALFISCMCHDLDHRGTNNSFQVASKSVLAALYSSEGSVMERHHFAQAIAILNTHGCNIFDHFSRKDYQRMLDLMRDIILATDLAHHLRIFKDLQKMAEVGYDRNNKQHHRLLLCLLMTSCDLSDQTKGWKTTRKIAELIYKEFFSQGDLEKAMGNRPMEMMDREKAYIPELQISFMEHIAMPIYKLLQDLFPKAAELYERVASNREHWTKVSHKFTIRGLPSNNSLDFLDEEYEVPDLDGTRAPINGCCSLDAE

[28] = biological target: cGMP-dependent 3',5'-cyclic phosphodiesterase (Homo sapiens) (UniProt O00408); test: Inhibition of N-terminal FLAG-tagged human PDE2A1 (2 to 941 residues) expressed in Baculovirus infected Sf9 insect cells at 250 uM using FAM-cAMP as substrate after 1 hr by fluorescence polarization assay relative to control
[29] = biological target: cGMP-inhibited 3',5'-cyclic phosphodiesterase 3B (Homo sapiens) (UniProt Q13370); test: Inhibition of N-terminal GST-tagged recombinant human PDE3B (592 end residues) expressed in Baculovirus infected Sf9 insect cells at 8 uM using FAM-cAMP as substrate after 1 hr by fluorescence polarization assay relative to control
Chain of cGMP-inhibited 3',5'-cyclic phosphodiesterase 3B (Homo sapiens) (Q13370 whole entry, looked up): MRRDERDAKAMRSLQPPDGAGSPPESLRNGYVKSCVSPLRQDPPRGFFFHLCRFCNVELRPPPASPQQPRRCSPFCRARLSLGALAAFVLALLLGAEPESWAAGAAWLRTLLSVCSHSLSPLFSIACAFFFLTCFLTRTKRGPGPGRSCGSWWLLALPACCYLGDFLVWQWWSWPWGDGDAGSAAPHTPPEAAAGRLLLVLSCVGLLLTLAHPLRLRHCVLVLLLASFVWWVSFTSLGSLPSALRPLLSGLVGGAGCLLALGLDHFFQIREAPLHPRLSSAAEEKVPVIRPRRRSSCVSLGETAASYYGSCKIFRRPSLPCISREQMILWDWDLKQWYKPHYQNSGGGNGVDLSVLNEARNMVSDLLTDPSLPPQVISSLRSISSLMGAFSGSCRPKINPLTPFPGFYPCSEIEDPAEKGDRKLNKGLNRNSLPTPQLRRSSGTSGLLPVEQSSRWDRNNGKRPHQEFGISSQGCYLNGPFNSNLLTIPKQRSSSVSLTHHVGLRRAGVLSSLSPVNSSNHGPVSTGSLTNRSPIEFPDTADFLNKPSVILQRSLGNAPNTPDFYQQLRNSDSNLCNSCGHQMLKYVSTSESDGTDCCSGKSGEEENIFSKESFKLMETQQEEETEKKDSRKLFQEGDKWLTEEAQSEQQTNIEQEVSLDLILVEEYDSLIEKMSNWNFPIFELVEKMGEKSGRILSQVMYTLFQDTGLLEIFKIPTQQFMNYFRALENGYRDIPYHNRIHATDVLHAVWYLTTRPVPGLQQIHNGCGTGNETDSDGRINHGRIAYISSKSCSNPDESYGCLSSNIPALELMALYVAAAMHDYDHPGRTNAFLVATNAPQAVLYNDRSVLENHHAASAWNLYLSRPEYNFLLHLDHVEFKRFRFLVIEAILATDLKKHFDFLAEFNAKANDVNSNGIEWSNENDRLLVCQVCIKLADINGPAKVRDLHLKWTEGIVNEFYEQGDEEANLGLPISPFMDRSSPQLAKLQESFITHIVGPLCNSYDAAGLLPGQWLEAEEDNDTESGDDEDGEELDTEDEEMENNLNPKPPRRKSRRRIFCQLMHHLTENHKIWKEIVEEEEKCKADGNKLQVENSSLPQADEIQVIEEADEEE

[30] = biological target: 3',5'-cyclic-AMP phosphodiesterase 4A (Homo sapiens) (UniProt P27815); test: Inhibition of N-terminal GST-tagged full length recombinant human PDE4A1A expressed in Baculovirus infected Sf9 insect cells at 1.5 uM using FAM-cAMP as substrate after 1 hr by fluorescence polarization assay relative to control
[31] = as §2; assay type: ADME, organism-based; parameters: dose 15 mg/kg, route oral, time infinity; conditions: Wistar, in vivo; method in brief: as §1
[32] = Clearance in Wistar rat at 15 mg/kg, po; assay type: ADME, organism-based; conditions: in vivo
[33] = biological target: Dual specificity calcium/calmodulin-dependent 3',5'-cyclic nucleotide phosphodiesterase 1A (Homo sapiens) (UniProt P54750); test: Inhibition of N-terminal GST-tagged full length recombinant human PDE1A expressed in Baculovirus infected Sf9 insect cells at 6 uM using FAM-cAMP as substrate after 1 hr by fluorescence polarization assay relative to control
[34] = biological target: cGMP-dependent 3',5'-cyclic phosphodiesterase (Homo sapiens) (UniProt O00408); test: Inhibition of N-terminal FLAG-tagged human PDE2A1 (2 to 941 residues) expressed in Baculovirus infected Sf9 insect cells at 6 uM using FAM-cAMP as substrate after 1 hr by fluorescence polarization assay relative to control
[35] = biological target: cGMP-inhibited 3',5'-cyclic phosphodiesterase 3B (Homo sapiens) (UniProt Q13370); test: Inhibition of N-terminal GST-tagged recombinant human PDE3B (592 end residues) expressed in Baculovirus infected Sf9 insect cells at 6 uM using FAM-cAMP as substrate after 1 hr by fluorescence polarization assay relative to control
[36] = biological target: 3',5'-cyclic-AMP phosphodiesterase 4A (Homo sapiens) (UniProt P27815); test: Inhibition of N-terminal GST-tagged full length recombinant human PDE4A1A expressed in Baculovirus infected Sf9 insect cells at 1 uM using FAM-cAMP as substrate after 1 hr by fluorescence polarization assay relative to control

| IC50 [1] | Ratio IC50 (Homo sapiens [2]) | Ratio IC50 (Homo sapiens [3]) | Ratio IC50 (Homo sapiens [4]) | Ratio IC50 (Homo sapiens [5]) | Ratio IC50 (Homo sapiens [6]) | Ratio IC50 (Homo sapiens [7]) | half-life [8] | half-life [9] | Cmax [10] | Cmax [11] | Tmax [12] | Tmax [13] | AUC(0-t) at 24 h [14] | AUC(0-t) at 24 h [15] | AUC(0-inf) [16] | MRT [18] | MRT [19] | clearance [20] | Vd [21] | SMILES | other results |
| --- | --- | --- | --- | --- | --- | --- | --- | --- | --- | --- | --- | --- | --- | --- | --- | --- | --- | --- | --- | --- | --- |
| 0.52 nM | > 10000 | > 10000 | > 10000 | > 2500 | 2.5 | 5.2 | 1.9 h | 4.3 h | 308 ng/mL | 27.5 ng/mL | 6 min | 2.8 h | 121 ng·h/mL | 225 ng·h/mL | 125 ng·h/mL | 2.9 h | 6.7 h | 287 mL/min/kg | 72.7 L/kg | CCc1ccc([C@@H]2c3[nH]c4ccccc4c(=O)c3CN2c2ncc(-c3ccccn3)cn2)s1 | AUC (Rattus norvegicus [17]): 231.9 ng·h/mL; Vdss (Rattus norvegicus [22]): 181.3 L/kg; bioavailability [23]: 24.7%; Activity (Thoracic aorta): >90%; ED50 (Oryctolagus cuniculus): 0.0217 mg/kg; IC50 [24]: 1.2 nM; IC50 [25]: 2.7 nM; inhibition [26]: 9.5%; inhibition [27]: 39%; inhibition [28]: 81%; inhibition [29]: 7%; inhibition [30]: 10% |
| 0.39 nM | > 10000 | > 10000 | > 10000 | > 2500 | 3.9 | 13.1 | 2.9 h | 7.8 h | 89.2 ng/mL | 46.9 ng/mL | 6 min | 1.3 h | 67.9 ng·h/mL | 312 ng·h/mL | 69.3 ng·h/mL | 3.1 h | 9.4 h | 533 mL/min/kg | 124 L/kg | CCc1ccc([C@@H]2c3[nH]c4ccccc4c(=O)c3CN2c2ncc(-c3ccccn3)cn2)o1 | AUC(0-inf) [31]: 344 ng·h/mL; CL/F [32]: 550 mL/min/kg; Vdss (Rattus norvegicus [22]): 420.9 L/kg; bioavailability [23]: 66.3%; Activity (Thoracic aorta): >90%; ED50 (Oryctolagus cuniculus): 0.0242 mg/kg; IC50 [24]: 1.5 nM; IC50 [25]: 5.1 nM; inhibition [33]: 6%; inhibition [34]: 49%; inhibition [35]: 9.5%; inhibition [36]: 18% |
